From ChEMBL document CHEMBL3286365, “Neoflavonoids as potential osteogenic agents from Dalbergia sissoo heartwood” (Bioorg Med Chem Lett, 2014) come the findings set out here.

Activity calls are given as the source filed them. The rule behind the calls is not given here.

As usually defined, the EC50 is the concentration that produces a half-maximal response.

What all share (assay type): functional, cell-based
For experiment [1], the system named is Calvarial osteoblast. The experiment is described as follows: Increase in BMP-2 gene expression in rat calvarial osteoblast cells by qPCR analysis. Background: Quantitative PCR measures a nucleic acid by following its amplification.
Experiment [2] has as its system Calvarial osteoblast. The experiment is described as follows: Increase in osteocalcin gene expression in rat calvarial osteoblast cells by qPCR analysis.
For experiment [3], the system named is Calvarial osteoblast. The experiment is described as follows: Increase in collagen 1 gene expression in rat calvarial osteoblast cells by qPCR analysis.
Experiment [4] concerns Calvarial osteoblast. The experiment is described as follows: Osteogenic activity in rat calvarial osteoblast cells assessed as induction of cell differentiation by measuring alkaline phosphatase activity using pNPP as substrate by calorimetric analysis. Conditions: for EC50: Rattus norvegicus, Calvarial osteoblast. The method, boiled down: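 Primary rat calvarial osteoblasts, trypsinized at about 80% confluence, seeded at 2×10³ cells/well. Treated with compound (100µM, 1µM, 10nM, 100pM, 1pM) or vehicle for 48 h in α-MEM with 10% FBS, 10mM β-glycerophosphate, 50µg/ml ascorbic acid and 1% penicillin/streptomycin. Total ALP measured with p-nitrophenylphosphate substrate, absorbance at 405 nm. Mean±S.D. of three independent experiments.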

The test system of experiment [5] is Calvarial osteoblast. The experiment is described as follows: Increase in RunX2 gene expression in rat calvarial osteoblast cells by qPCR analysis.
In experiment [6] the test system is Calvarial osteoblast. The experiment is described as follows: Osteogenic activity in rat calvarial osteoblast cells assessed as induction of mineralization by Alizarin red-S staining. The method, boiled down:
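Calvarial osteoblasts trypsinized at 80% confluence and plated at 2.5×10⁴ cells/well. Treated with compound in differentiation medium (ascorbic acid 50µg/ml, β-glycerophosphate 10mM), with medium changed every alternate day for up to 21 days. Fixed in 4% paraformaldehyde for 15 min, stained 30 min with 40mM Alizarin Red-S (pH 4.5). Dye extracted with 10% acetic acid, heated at 85°C, neutralized with ammonium hydroxide, OD read at 405 nm.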

As for `COc1cc2oc(=O)cc(-c3ccccc3)c2cc1O` [DALBERGIN], the result in the experiment with Calvarial osteoblast [1], with Calvarial osteoblast [2], in the experiment with Calvarial osteoblast [3] and with Calvarial osteoblast [5] was Active. Also, the “concentration of maximal effect” value in the experiment on Calvarial osteoblast [4] stood at 1 pM. Moreover, the half-maximal effective concentration (EC50) in the experiment on Calvarial osteoblast [4] was 1.01 nM.
Turning to `COc1cc2c(cc1O)C(c1ccccc1)=CCO2`, the outcome in the experiment with Calvarial osteoblast [1], with Calvarial osteoblast [2], with Calvarial osteoblast [3] and in the experiment on Calvarial osteoblast [5] was Active. Moreover, the “concentration of maximal effect” value in the experiment on Calvarial osteoblast [4] was determined as 10000 pM. Also, the concentration for a half-maximal effect (EC50) in the experiment on Calvarial osteoblast [4] was determined as 1700 nM.
As to `COc1cc2oc(=O)cc(-c3ccccc3)c2cc1OC`, the result in the experiment with Calvarial osteoblast [1], in the experiment with Calvarial osteoblast [2], in the experiment on Calvarial osteoblast [3], in the experiment with Calvarial osteoblast [5] and with Calvarial osteoblast [6] was Active. Further, the “concentration of maximal effect” value with Calvarial osteoblast [4] stood at 1e+06 pM.
Take `COc1cc(OC)c(/C(=C/C=O)c2ccccc2)cc1O`: the result with Calvarial osteoblast [1], in the experiment on Calvarial osteoblast [2], in the experiment on Calvarial osteoblast [3], in the experiment on Calvarial osteoblast [5] and in the experiment on Calvarial osteoblast [6] was Active. Also, the “concentration of maximal effect” value in the experiment with Calvarial osteoblast [4] was determined as 100 pM. The EC50 in the experiment with Calvarial osteoblast [4] was 6.46 nM.
As for `COC1=CC(=O)c2cc(-c3ccccc3)c3cc(O)c(OC)cc3c2C1=O` [LATINONE], the result with Calvarial osteoblast [1], with Calvarial osteoblast [2], in the experiment on Calvarial osteoblast [3] and in the experiment on Calvarial osteoblast [5] was Active. For the same compound, the “concentration of maximal effect” value in the experiment on Calvarial osteoblast [4] came to 1e+06 pM.
Turning to `C=CC(c1ccccc1)c1cc(O)c(OC)cc1OC` (stereo unspecified) [DALBERGIPHENOL], the outcome in the experiment with Calvarial osteoblast [1], in the experiment with Calvarial osteoblast [2], in the experiment with Calvarial osteoblast [3], in the experiment on Calvarial osteoblast [5] and with Calvarial osteoblast [6] was Active. Further, the “concentration of maximal effect” value in the experiment with Calvarial osteoblast [4] was 10000 pM.
